Assay results published in ChEMBL document CHEMBL2086221, “Armeniaspiroles, a new class of antibacterials: Antibacterial activities and total synthesis of 5-chloro-Armeniaspirole A” (Bioorg Med Chem Lett, 2012).
Converted amounts (≈) assume the structure as drawn. The source made the active and inactive calls. The rule behind the calls is not given here.

Legend:
Streptococcus pneumoniae [1] = assay: Bacteriostatic activity against penicillin-resistant Streptococcus pneumoniae DSM 11865 by time kill study in presence of fetal calf serum; assay type: functional, organism-based
Enterococcus faecium [2] = assay: Bacteriostatic activity against vancomycin-resistant Enterococcus faecium DSM 17050 by time kill study; assay type: functional, organism-based
Escherichia coli [3] = assay: Bacteriostatic activity against Escherichia coli ATCC 35218 expressing LacR by time kill study; assay type: functional, organism-based
Pseudomonas aeruginosa [4] = assay: Antibacterial activity against Pseudomonas aeruginosa ATCC 27853 at >1 ug/mL after 48 hrs; assay type: functional, organism-based
Pseudomonas aeruginosa [5] = assay: Bacteriostatic activity against Pseudomonas aeruginosa ATCC 27853 by time kill study in presence of fetal calf serum; assay type: functional, organism-based
Enterococcus faecium [6] = assay: Bacteriostatic activity against vancomycin-resistant Enterococcus faecium DSM 17050 by time kill study in presence of fetal calf serum; assay type: functional, organism-based
Staphylococcus aureus [7] = assay: Antibacterial activity against methicillin-resistant Staphylococcus aureus ATCC 33592 at >1 ug/mL after 48 hrs; assay type: functional, organism-based
Escherichia coli [8] = assay: Bacteriostatic activity against Escherichia coli ATCC 35218 expressing LacR by time kill study in presence of fetal calf serum; assay type: functional, organism-based
Streptococcus pneumoniae [9] = assay: Antibacterial activity against penicillin-resistant Streptococcus pneumoniae DSM 11865 at >1 ug/mL after 48 hrs; assay type: functional, organism-based
Pseudomonas aeruginosa [10] = assay: Bacteriostatic activity against Pseudomonas aeruginosa ATCC 27853 by time kill study; assay type: functional, organism-based
Enterococcus faecium [11] = assay: Antibacterial activity against vancomycin-resistant Enterococcus faecium DSM 17050 at >1 ug/mL after 48 hrs; assay type: functional, organism-based
Staphylococcus aureus [12] = assay: Bacteriostatic activity against methicillin-resistant Staphylococcus aureus ATCC 33592 by time kill study in presence of fetal calf serum; assay type: functional, organism-based
Escherichia coli [13] = assay: Antibacterial activity against Escherichia coli ATCC 35218 expressing LacR at >1 ug/mL after 48 hrs; assay type: functional, organism-based
Pseudomonas aeruginosa [14] = assay: Antibacterial activity against Pseudomonas aeruginosa ATCC 27853; assay type: functional
Staphylococcus aureus [15] = assay: Antibacterial activity against methicillin-resistant Staphylococcus aureus ATCC 33592 infected in iv dosed mouse assessed as decrease in bacteremia; assay type: functional, organism-based
[16] = Drug degradation in PBS buffer over 24 hrs in presence of GSH; assay type: physicochemical; settings: PBS buffer with GSH; read-out: Drug degradation
How it was run: (§1)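 Parent compound incubated in PBS buffer with 10 mM GSH or 10 mM i-BuNH2 for 24 h; read-out is the decrease in parent compound concentration over that period.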

[17] = Half life in Swiss mouse plasma at 7.5 mg/kg, iv; assay type: ADME, organism-based; parameters: dose 7.5 mg/kg, route intravenous
How it was run: (§2)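 Male Swiss mice dosed 7.5 mg/kg iv; plasma pharmacokinetics gave clearance, steady-state volume of distribution, Cmax and plasma half-life.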

[18] = Chemical stability of the compound in PBS buffer up to 24 hrs at pH 7.4; assay type: physicochemical; settings: pH 7.4, 24 h
Enterococcus faecium [19] = assay: Antibacterial activity against vancomycin-resistant Enterococcus faecium DSM 17050; assay type: functional; settings: Enterococcus faecium, DSM 17050
[20] = Volume of distribution at steady state in Swiss mouse at 7.5 mg/kg, iv; assay type: ADME, organism-based; parameters: dose 7.5 mg/kg, route intravenous; settings: in vivo, read-out: Vdss; how it was run: as §2
Staphylococcus aureus [21] = assay: Antibacterial activity against methicillin-resistant Staphylococcus aureus ATCC 33592 infected in mouse assessed as log reduction in bacteremia at 15 mg/kg/day, iv relative to control; assay type: functional
Staphylococcus aureus [22] = assay: Antibacterial activity against methicillin-resistant Staphylococcus aureus ATCC 33592 infected in mouse assessed as log reduction in bacteremia at 10 mg/kg/day, iv relative to control; assay type: functional
[23] = Drug degradation in PBS buffer over 24 hrs in presence of i-BuNH2; assay type: physicochemical; settings: PBS buffer with i-BuNH2; read-out: Drug degradation; how it was run: as §1
Cytochrome P450 3A4 = Cytochrome P450 3A4 (Homo sapiens, UniProt P08684); assay: Inhibition of CYP3A4; assay type: ADME
Chain of Cytochrome P450 3A4 (P08684 whole entry): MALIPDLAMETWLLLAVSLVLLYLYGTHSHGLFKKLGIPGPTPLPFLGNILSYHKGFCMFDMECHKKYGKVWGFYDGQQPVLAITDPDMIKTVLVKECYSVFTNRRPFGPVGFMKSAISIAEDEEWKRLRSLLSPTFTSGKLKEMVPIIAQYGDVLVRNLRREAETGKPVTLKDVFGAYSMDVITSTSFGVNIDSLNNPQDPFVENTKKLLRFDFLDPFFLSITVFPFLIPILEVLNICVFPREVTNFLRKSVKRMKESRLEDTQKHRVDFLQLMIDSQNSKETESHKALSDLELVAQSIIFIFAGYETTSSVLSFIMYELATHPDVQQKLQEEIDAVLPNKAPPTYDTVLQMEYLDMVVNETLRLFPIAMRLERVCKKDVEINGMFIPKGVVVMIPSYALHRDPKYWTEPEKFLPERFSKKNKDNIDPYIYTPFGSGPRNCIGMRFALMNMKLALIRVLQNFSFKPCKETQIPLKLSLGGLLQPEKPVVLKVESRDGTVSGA

Staphylococcus aureus [24] = assay: Antibacterial activity against methicillin-resistant Staphylococcus aureus ATCC 33592 infected in mouse assessed as host survival at 40 mg/kg/day, sc relative to control; assay type: functional; settings: ATCC 33592, sc, route subcutaneous
How it was run: (§3)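 Mice with MRSA ATCC33592 septicemia were dosed sc at 20, 40 or 80 mg/kg/d in 5% ethanol/5% Solutol/Tris-NaCl buffer pH 9. Survival was scored in six animals per group, and log reduction of blood bacteremia in five animals per group. Results are given as mean ± sem against the vehicle-treated group (P < 0.05 or P < 0.001).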

[25] = Cmax in Swiss mouse at 7.5 mg/kg, iv; assay type: ADME, organism-based; parameters: dose 7.5 mg/kg, route intravenous; settings: in vivo; how it was run: as §2
Staphylococcus aureus [26] = assay: Antibacterial activity against methicillin-resistant Staphylococcus aureus ATCC 33592 infected in mouse assessed as host survival at 15 mg/kg/day, iv relative to control; assay type: functional
hERG (KCNH2) = hERG (KCNH2) (Homo sapiens, UniProt Q12809); assay: Inhibition of human ERG at 10 uM
Chain of hERG (KCNH2) (Q12809 whole entry): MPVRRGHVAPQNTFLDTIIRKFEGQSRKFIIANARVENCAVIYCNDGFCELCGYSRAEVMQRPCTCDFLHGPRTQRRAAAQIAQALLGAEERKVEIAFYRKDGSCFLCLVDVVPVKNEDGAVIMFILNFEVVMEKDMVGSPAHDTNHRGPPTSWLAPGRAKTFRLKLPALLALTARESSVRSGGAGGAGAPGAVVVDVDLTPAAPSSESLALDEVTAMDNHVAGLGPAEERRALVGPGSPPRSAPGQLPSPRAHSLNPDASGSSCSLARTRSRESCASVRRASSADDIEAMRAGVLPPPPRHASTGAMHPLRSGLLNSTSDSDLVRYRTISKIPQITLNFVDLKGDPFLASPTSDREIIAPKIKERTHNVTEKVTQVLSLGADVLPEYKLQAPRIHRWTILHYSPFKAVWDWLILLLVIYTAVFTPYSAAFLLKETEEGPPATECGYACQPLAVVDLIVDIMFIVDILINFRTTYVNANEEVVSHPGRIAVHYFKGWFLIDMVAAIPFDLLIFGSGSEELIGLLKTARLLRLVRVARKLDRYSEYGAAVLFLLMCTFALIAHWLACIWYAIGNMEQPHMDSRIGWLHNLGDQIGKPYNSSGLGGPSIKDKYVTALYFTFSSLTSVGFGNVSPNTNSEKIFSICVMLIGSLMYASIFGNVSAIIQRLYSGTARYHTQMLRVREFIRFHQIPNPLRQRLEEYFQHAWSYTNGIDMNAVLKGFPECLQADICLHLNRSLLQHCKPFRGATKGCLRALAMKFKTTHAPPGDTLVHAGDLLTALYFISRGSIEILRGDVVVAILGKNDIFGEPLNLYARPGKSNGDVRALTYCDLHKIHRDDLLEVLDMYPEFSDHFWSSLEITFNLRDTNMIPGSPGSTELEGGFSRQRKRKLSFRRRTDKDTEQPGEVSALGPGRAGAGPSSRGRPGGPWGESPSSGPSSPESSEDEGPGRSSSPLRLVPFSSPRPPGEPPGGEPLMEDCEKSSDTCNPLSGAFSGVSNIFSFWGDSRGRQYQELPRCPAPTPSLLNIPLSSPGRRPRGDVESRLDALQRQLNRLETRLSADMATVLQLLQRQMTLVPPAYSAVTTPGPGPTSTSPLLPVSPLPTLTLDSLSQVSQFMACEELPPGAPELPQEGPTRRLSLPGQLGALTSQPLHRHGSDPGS

Staphylococcus aureus [27] = assay: Antibacterial activity against methicillin-resistant Staphylococcus aureus ATCC 33592 infected in mouse assessed as log reduction in bacteremia at 80 mg/kg/day, sc relative to control; assay type: functional; settings: route subcutaneous; how it was run: as §3
Staphylococcus aureus [28] = assay: Antibacterial activity against methicillin-resistant Staphylococcus aureus ATCC 33592; assay type: functional; settings: Staphylococcus aureus, ATCC 33592
Staphylococcus aureus [29] = assay: Antibacterial activity against methicillin-resistant Staphylococcus aureus ATCC 33592 infected in mouse assessed as host survival at 10 mg/kg/day, iv relative to control; assay type: functional
Staphylococcus aureus [30] = assay: Antibacterial activity against methicillin-resistant Staphylococcus aureus ATCC 33592 infected in mouse assessed as host survival at 3 mg/kg/day, iv relative to control; assay type: functional
Streptococcus pneumoniae [31] = assay: Antibacterial activity against penicillin-resistant Streptococcus pneumoniae DSM 11865; assay type: functional; settings: Streptococcus pneumoniae, DSM 11865
Staphylococcus aureus [32] = assay: Antibacterial activity against methicillin-resistant Staphylococcus aureus ATCC 33592 infected in mouse assessed as log reduction in bacteremia at 40 mg/kg/day, sc relative to control; assay type: functional; settings: route subcutaneous; how it was run: as §3
Escherichia coli [33] = assay: Antibacterial activity against Escherichia coli ATCC 35218 expressing LacR; assay type: functional
Cytochrome P450 2D6 = Cytochrome P450 2D6 (Homo sapiens, UniProt P10635); assay: Inhibition of CYP2D6; assay type: ADME
Chain of Cytochrome P450 2D6 (P10635 whole entry): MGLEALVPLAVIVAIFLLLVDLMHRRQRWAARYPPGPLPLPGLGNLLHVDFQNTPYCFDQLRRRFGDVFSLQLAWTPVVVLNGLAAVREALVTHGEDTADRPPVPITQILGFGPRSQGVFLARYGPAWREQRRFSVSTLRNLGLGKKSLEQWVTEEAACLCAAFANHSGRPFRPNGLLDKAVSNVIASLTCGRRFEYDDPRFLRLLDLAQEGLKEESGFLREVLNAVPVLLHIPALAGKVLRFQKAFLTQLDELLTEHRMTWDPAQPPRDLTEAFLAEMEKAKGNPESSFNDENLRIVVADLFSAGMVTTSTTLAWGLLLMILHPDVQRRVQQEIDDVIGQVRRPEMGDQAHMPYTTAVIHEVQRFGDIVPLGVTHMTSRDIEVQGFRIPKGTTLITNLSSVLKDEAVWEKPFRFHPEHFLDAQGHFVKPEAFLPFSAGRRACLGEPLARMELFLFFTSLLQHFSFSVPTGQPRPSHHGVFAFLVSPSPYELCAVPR

Staphylococcus aureus [34] = assay: Antibacterial activity against methicillin-resistant Staphylococcus aureus ATCC 33592 infected in mouse assessed as host survival at 80 mg/kg/day, sc relative to control; assay type: functional; settings: ATCC 33592, sc, route subcutaneous; how it was run: as §3
Staphylococcus aureus [35] = assay: Antibacterial activity against methicillin-resistant Staphylococcus aureus ATCC 33592 infected in mouse assessed as log reduction in bacteremia at 3 mg/kg/day, iv relative to control; assay type: functional
[36] = Clearance in Swiss mouse at 7.5 mg/kg, iv; assay type: ADME, organism-based; parameters: dose 7.5 mg/kg, route intravenous; settings: in vivo; how it was run: as §2
[37] = Solubility of the compound in PBS buffer at pH 7.4; assay type: physicochemical
Staphylococcus aureus [38] = assay: Antibacterial activity against methicillin-resistant Staphylococcus aureus ATCC 33592 infected in iv dosed mouse assessed as increase in host survival; assay type: functional, organism-based
Staphylococcus aureus [39] = assay: Antibacterial activity against methicillin-resistant Staphylococcus aureus ATCC 33592 infected in mouse assessed as log reduction in bacteremia at 20 mg/kg/day, sc relative to control; assay type: functional; settings: route subcutaneous; how it was run: as §3
Staphylococcus aureus [40] = assay: Antibacterial activity against methicillin-resistant Staphylococcus aureus ATCC 33592 infected in mouse assessed as host survival at 20 mg/kg/day, sc relative to control; assay type: functional; settings: ATCC 33592, sc, route subcutaneous; how it was run: as §3
Staphylococcus aureus [41] = assay: Antibacterial activity against methicillin-resistant Staphylococcus aureus ATCC 33592 infected in mouse assessed as log reduction in bacteremia at 20 mg/kg/day, iv relative to control; assay type: functional
Staphylococcus aureus [42] = assay: Antibacterial activity against methicillin-resistant Staphylococcus aureus ATCC 33592 infected in mouse assessed as host survival at 20 mg/kg/day, iv relative to control; assay type: functional

CCCCCCc1c(O)c(Cl)cc2c1O[C@]1(C2=O)C(Cl)=C(Cl)C(=O)N1C (stereo in doubt; form 2)
Activity (Streptococcus pneumoniae [1]): inactive | Activity (Enterococcus faecium [2]): Dose-dependent effect | Activity (Escherichia coli [3]): Dose-dependent effect | Activity (Pseudomonas aeruginosa [4]): Active | Activity (Pseudomonas aeruginosa [5]): inactive | Activity (Enterococcus faecium [6]): inactive | Activity (Staphylococcus aureus [7]): Active | Activity (Escherichia coli [8]): inactive | Activity (Streptococcus pneumoniae [9]): Active | Activity (Pseudomonas aeruginosa [10]): Dose-dependent effect | Activity (Enterococcus faecium [11]): Active | Activity (Staphylococcus aureus [12]): inactive | Activity (Escherichia coli [13]): Active

CCCCCCc1c(O)ccc2c1O[C@]1(C2=O)C(Cl)=C(Cl)C(=O)N1C [ARMENIASPIROLE A]
IC80 (Pseudomonas aeruginosa [14]): > 30 µM | Activity (Streptococcus pneumoniae [1]): inactive | Activity (Staphylococcus aureus [15]): Dose-dependent effect | Activity (Pseudomonas aeruginosa [4]): Active | degraded at 24 h [16]: 30% | Activity (Pseudomonas aeruginosa [5]): inactive | half-life [17]: 3 h | Activity (Enterococcus faecium [6]): inactive | Activity (Staphylococcus aureus [7]): Active | Stability [18]: Stable | IC80 (Enterococcus faecium [19]): 8.2 µM | Vd [20]: 2.4 L/kg | FC (Staphylococcus aureus [21]): 2.8 | FC (Staphylococcus aureus [22]): 0.9 | degraded at 24 h [23]: < 10% | IC50 (Cytochrome P450 3A4): > 10 µM | Activity (Escherichia coli [8]): inactive | survival at 40 mg/kg/day (Staphylococcus aureus [24]): 50% | Activity (Streptococcus pneumoniae [9]): Active | Cmax [25]: 27400 ng/mL | survival at 15 mg/kg/day (Staphylococcus aureus [26]): 67% | inhibition at 10 µM (hERG (KCNH2)): < 35% | FC (Staphylococcus aureus [27]): 1.7 | IC80 (Staphylococcus aureus [28]): 0.125 µM | survival at 10 mg/kg/day (Staphylococcus aureus [29]): 33% | Activity (Enterococcus faecium [11]): Active | Activity (Staphylococcus aureus [12]): inactive | survival at 3 mg/kg/day (Staphylococcus aureus [30]): 0% | IC80 (Streptococcus pneumoniae [31]): 2.3 µM | FC (Staphylococcus aureus [32]): 0.8 | IC80 (Escherichia coli [33]): > 30 µM | IC50 (Cytochrome P450 2D6): > 10 µM | survival at 80 mg/kg/day (Staphylococcus aureus [34]): 50% | FC (Staphylococcus aureus [35]): 0.05 | clearance [36]: 20 mL/min/kg | solubility [37]: 25 µg/mL (≈ 65.1 µM) | Survival (Staphylococcus aureus [38]): Dose-dependent effect | FC (Staphylococcus aureus [39]): 0.2 | Activity (Escherichia coli [13]): Active | survival at 20 mg/kg/day (Staphylococcus aureus [40]): 0%

CC(C)CCCc1c(O)ccc2c1O[C@]1(C2=O)C(Cl)=C(Cl)C(=O)N1C [ARMENIASPIROLE B]
Activity (Streptococcus pneumoniae [1]): inactive | Activity (Pseudomonas aeruginosa [4]): Active | Activity (Pseudomonas aeruginosa [5]): inactive | Activity (Enterococcus faecium [6]): inactive | Activity (Staphylococcus aureus [7]): Active | Stability [18]: Stable | Activity (Escherichia coli [8]): inactive | Activity (Streptococcus pneumoniae [9]): Active | Activity (Enterococcus faecium [11]): Active | Activity (Staphylococcus aureus [12]): inactive | solubility [37]: 10 µg/mL (≈ 26 µM) | Activity (Escherichia coli [13]): Active

CC[C@H](C)CCCc1c(O)ccc2c1O[C@]1(C2=O)C(Cl)=C(Cl)C(=O)N1C [ARMENIASPIROLE C]
Activity (Streptococcus pneumoniae [1]): inactive | Activity (Pseudomonas aeruginosa [4]): Active | Activity (Pseudomonas aeruginosa [5]): inactive | Activity (Enterococcus faecium [6]): inactive | Activity (Staphylococcus aureus [7]): Active | Stability [18]: Stable | Activity (Escherichia coli [8]): inactive | Activity (Streptococcus pneumoniae [9]): Active | Activity (Enterococcus faecium [11]): Active | Activity (Staphylococcus aureus [12]): inactive | solubility [37]: 5 µg/mL (≈ 12.6 µM) | Activity (Escherichia coli [13]): Active

CN[C@H](CC(C)C)C(=O)N[C@H]1C(=O)N[C@@H](CC(N)=O)C(=O)N[C@H]2C(=O)N[C@H]3C(=O)N[C@H](C(=O)N[C@H](C(=O)O)c4cc(O)cc(O)c4-c4cc3ccc4O)[C@H](O)c3ccc(c(Cl)c3)Oc3cc2cc(c3O[C@@H]2O[C@H](CO)[C@@H](O)[C@H](O)[C@H]2O[C@H]2C[C@](C)(N)[C@H](O)[C@H](C)O2)Oc2ccc(cc2Cl)[C@H]1O [VANCOMYCIN]
IC80 (Enterococcus faecium [19]): > 30 µM | FC (Staphylococcus aureus [41]): 4.2 | survival at 20 mg/kg/day (Staphylococcus aureus [42]): 100% | survival at 40 mg/kg/day (Staphylococcus aureus [24]): 100% | IC80 (Staphylococcus aureus [28]): 0.4 µM | IC80 (Streptococcus pneumoniae [31]): 0.2 µM | FC (Staphylococcus aureus [32]): 4
